Test results from ChEMBL document CHEMBL1152452, “Modifications incorporated in CpG motifs of oligodeoxynucleotides lead to antagonist activity of toll-like receptors 7 and 9” (2009).
Active and inactive are the calls of the source. The calls are words filed in the database; no cut-off is given here.

Tests used:
Mus musculus [1] = experiment: Immunostimulatory activity in C57BL/6 mouse assessed as inhibition of 5'-CTATCTGACGTTCTCTGT-3'-induced IL12 production in serum at 5 mg/kg, sc administered 24 hrs prior to 5'-CTATCTGACGTTCTCTGT-3' challenge measured after 2 hrs by sandwich ELISA; assay type: functional; conditions: C57BL/6, sc, route subcutaneous
How it was run: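 C57BL/6 mice were pretreated sc in the right flank with 2, 5 or 10 mg/kg ODN. After 24 h, the TLR9 agonist ODN was given at 0.5 mg/kg sc in the left flank. Serum IL-12 was measured by ELISA 2 h later. Representative of two experiments.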

Mus musculus [2] = experiment: Immunostimulatory activity in C57BL/6 mouse assessed as inhibition of 1 mg/kg 5'-CTATCTGACGTTCTCTGT-3'-induced IL12 production in serum at 10 mg/kg, sc administered 24 hrs prior to 5'-CTATCTGACGTTCTCTGT-3' challenge measured after 2 hrs by sandwich ELISA; assay type: functional
How it was run: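 C57BL/6 mice received 10 mg/kg ODN sc in the right flank. After 24 h, the CpG TLR9 agonist ODN was given sc in the left flank at 0.25, 0.5 or 1 mg/kg. Serum IL-12 was measured by ELISA 2 h after challenge. Naive mice served as reference. Representative of two experiments.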

Mus musculus [3] = experiment: Immunostimulatory activity in C57BL/6 mouse assessed as inhibition of 5'-CTATCTGACGTTCTCTGT-3'-induced IL12 production in serum at 10 mg/kg, sc administered 48 hrs prior to 5'-CTATCTGACGTTCTCTGT-3' challenge measured after 2 hrs by sandwich ELISA; assay type: functional; conditions: C57BL/6, sc, route subcutaneous
How it was run: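 C57BL/6 mice received 10 mg/kg ODN sc in the right flank. The TLR9 agonist ODN was then given at 0.5 mg/kg sc in the left flank 24, 48 or 72 h later. Serum IL-12 was measured by ELISA 2 h after challenge. Naive serum served as reference. Representative of three experiments.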

Mus musculus [4] = experiment: Immunostimulatory activity in C57BL/6 mouse assessed as inhibition of 5'-CTATCTGACGTTCTCTGT-3'-induced MIP1a production in serum at 5 mg/kg, sc administered 24 hrs prior to 5'-CTATCTGACGTTCTCTGT-3' challenge measured after 2 hrs by Luminex multiplex assay; assay type: functional; conditions: C57BL/6, sc, route subcutaneous
Mus musculus [5] = experiment: Immunostimulatory activity in C57BL/6 mouse assessed as inhibition of 5'-CTATCTGACGTTCTCTGT-3'-induced TNFalpha production in serum at 5 mg/kg, sc administered 24 hrs prior to 5'-CTATCTGACGTTCTCTGT-3' challenge measured after 2 hrs by Luminex multiplex assay; assay type: functional; conditions: C57BL/6, sc, route subcutaneous
Mus musculus [6] = experiment: Immunostimulatory activity in C57BL/6 mouse assessed as inhibition of TLR7 agonist-induced IL6 production in serum at 5 mg/kg, sc administered 24 hrs prior to TLR7 agonist challenge measured after 2 hrs by Luminex multiplex assay; assay type: functional; conditions: C57BL/6, sc, route subcutaneous
Mus musculus [7] = experiment: Immunostimulatory activity in C57BL/6 mouse assessed as inhibition of TLR7 agonist-induced IP10 production in serum at 5 mg/kg, sc administered 24 hrs prior to TLR7 agonist challenge measured after 2 hrs by Luminex multiplex assay; assay type: functional; conditions: C57BL/6, sc, route subcutaneous
Mus musculus [8] = experiment: Immunostimulatory activity in C57BL/6 mouse assessed as inhibition of LPS-induced KC production in serum at 10 mg/kg, sc administered 24 hrs prior to LPS challenge measured after 2 hrs by Luminex multiplex assay
Mus musculus [9] = experiment: Immunostimulatory activity in C57BL/6 mouse assessed as inhibition of LPS-induced MIG production in serum at 10 mg/kg, sc administered 24 hrs prior to LPS challenge measured after 2 hrs by Luminex multiplex assay
Mus musculus [10] = experiment: Immunostimulatory activity in C57BL/6 mouse assessed as inhibition of LPS-induced IP10 production in serum at 10 mg/kg, sc administered 24 hrs prior to LPS challenge measured after 2 hrs by Luminex multiplex assay
Mus musculus [11] = experiment: Immunostimulatory activity in C57BL/6 mouse assessed as inhibition of TLR3 agonist-induced IP10 production in serum at 10 mg/kg, sc administered 24 hrs prior to TLR3 agonist challenge measured after 2 hrs by Luminex multiplex assay

SMILES: COC1[C@H](n2cnc3c(=O)[nH]c(N)nc32)O[C@H](COP(=O)(S)O[C@H]2C[C@H](n3cc(C)c(N)nc3=O)O[C@@H]2COP(=O)(S)O[C@H]2C[C@H](n3cnc4c(N)ncnc43)O[C@@H]2COP(=O)(S)O[C@H]2C[C@H](n3cnc4c(=O)[nH]c(N)nc43)O[C@@H]2COP(=O)(S)O[C@H]2C[C@H](n3cc(C)c(=O)[nH]c3=O)O[C@@H]2COP(=O)(S)O[C@H]2C[C@H](n3ccc(N)nc3=O)O[C@@H]2COP(=O)(S)O[C@H]2C[C@H](n3cc(C)c(=O)[nH]c3=O)O[C@@H]2COP(=O)(S)O[C@H]2C[C@H](n3cnc4c(N)ncnc43)O[C@@H]2COP(=O)(S)O[C@H]2C[C@H](n3cc(C)c(=O)[nH]c3=O)O[C@@H]2COP(=O)(S)O[C@H]2C[C@H](n3ccc(N)nc3=O)O[C@@H]2CO)[C@H]1OP(=O)(S)OC[C@H]1O[C@@H](n2cc(C)c(=O)[nH]c2=O)C[C@@H]1OP(=O)(S)OC[C@H]1O[C@@H](n2cc(C)c(=O)[nH]c2=O)C[C@@H]1OP(=O)(S)OC[C@H]1O[C@@H](n2ccc(N)nc2=O)C[C@@H]1OP(=O)(S)OC[C@H]1O[C@@H](n2cc(C)c(=O)[nH]c2=O)C[C@@H]1OP(=O)(S)OC[C@H]1O[C@@H](n2ccc(N)nc2=O)C[C@@H]1OP(=O)(S)OC[C@H]1O[C@@H](n2cc(C)c(=O)[nH]c2=O)C[C@@H]1OP(=O)(S)OC[C@H]1O[C@@H](n2cnc3c(=O)[nH]c(N)nc32)C[C@@H]1OP(=O)(S)OC[C@H]1O[C@@H](n2cc(C)c(=O)[nH]c2=O)C[C@@H]1O (stereo partly specified)
- inhibition in vivo at 5 mg/kg (Mus musculus [1]): 66%
- inhibition (INH) (Mus musculus [2]): 46%
- inhibition in vivo at 10 mg/kg (Mus musculus [3]): 57%
- inhibition in vivo at 5 mg/kg (Mus musculus [4]): 50%
- inhibition in vivo at 5 mg/kg (Mus musculus [5]): 50%
- inhibition in vivo at 5 mg/kg (Mus musculus [6]): 50%
- inhibition in vivo at 5 mg/kg (Mus musculus [7]): 50%
- Activity (Mus musculus [8]): inactive
- Activity (Mus musculus [9]): inactive
- Activity (Mus musculus [10]): inactive
- Activity (Mus musculus [11]): inactive
